Bioassay records deposited in PubChem by The Scripps Research Institute Molecular Screening Center.
Rows were chosen to be rich in hits. Some 2% of all compounds tested hit in one or more screens of this group.
STAT3 blocker – inhibitors of IL-6 induced STAT3 signaling. U3A cells, IL-6 STAT3-luciferase reporter, luminescence; host cell line lacks STAT1. inhibition, % at 5.5 µM. hit rate 0.89% among 190,000;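 active means inhibition above the mean inhibition across all screened compounds plus 3 SD, cut at about 44% in these data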;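 further: 0% = DMSO only wells and 100% = 100 µM nifuroxazide control wells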
STAT3 act – increases IL-6 driven STAT3 reporter signal; U3A cells, IL-6 STAT3-luciferase reporter, luminescence; 100% = signal with IL-6 EC80 alone; activation (% of control), % at 5.6 µM; hit rate 0.91% among 190,000; AID 871;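 active means activation above the screen-wide mean of compound activation plus 3 SD, cut at about 130% in these data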;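 further: 0% = background luminescence of wells with medium and substrate only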
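Detection: reporter luminescence signal / Assay system: STAT1-lacking human U3A cells, STAT3 luciferase reporter / Incubation: compound pre-incubation 1 h before IL-6, then 6 h stimulation at 37 °C / Control set: IL-6-only high control / Read-out: % activation relative to IL-6 control / Probe or stimulus: Interleukin-6, 33 ng/mL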
STAT1 inh – inhibitors of IFN-gamma induced STAT1 signaling | NIH 3T3 STAT1-luciferase reporter, luminescence | inhibition, % at 5.5 µM | hit rate 0.35% among 200,000;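 active means inhibition above a set limit, the mean inhibition across all tested compounds plus 3 SD, cut at about 34% in these data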;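 further: 0% = IFN-gamma with DMSO and 100% = IFN-gamma with 300 µM nifuroxazide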
HSP90 inh – blocks HSP90-mediated luciferase refolding in reticulocyte lysate. hit rate 0.91% among 290,000. AID 1789. inhibition, % at 5.6 µM. Rabbit reticulocyte lysate, luciferase refolding luminescence, 3 h;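 active means inhibition above the screen-wide mean plus 3 SD, computed separately per campaign, cut at about 16% in these data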;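 further: 0% = DMSO wells and 100% = 60 µM geldanamycin wells; inhibitors lower the luminescence because luciferase stays unfolded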
* marks the source's active call; other numbers are inactive results.

What do the screens show for `CC(C)CC1c2[nH]c3ccccc3c2CCN1C(=O)c1cnccn1` (configuration not stated)?
STAT3 blocker: -61; STAT3 act: 171*; STAT1 inh: -52; HSP90 inh: -3

How did Clc1cccc(Nc2nc(-c3cccnc3)cs2)c1 do in these assays?
STAT3 blocker: -64; STAT3 act: 157*; STAT1 inh: -45; HSP90 inh: -1

What do the screens show for `Cc1cc(C)nc(NC(N)=NCCc2c[nH]c3ccccc23)n1`?
STAT3 blocker: 46*; STAT3 act: 63; STAT1 inh: 37*; HSP90 inh: 0

How did CCc1ccc(C2c3[nH]c4ccccc4c3CCN2C(=O)CN2CCN(CC)CC2)cc1 (configuration not stated) do in these assays?
STAT3 blocker: -32; STAT3 act: 134*; STAT1 inh: 5; HSP90 inh: -1

Results for COc1ccc(-c2ccc(SC)nn2)cc1 ?
STAT3 blocker: 84*; STAT3 act: 30; STAT1 inh: 59*; HSP90 inh: 43*

What do the screens show for `CC(Cc1cccs1)NC(=O)CCCn1nnnc1CN1CCOCC1` (configuration not stated)?
HSP90 inh: -2

How did O=C/C(=C\Nc1ccccn1)c1nc2cc(Cl)ccc2o1 do in these assays?
STAT3 blocker: -40; STAT3 act: 135*; STAT1 inh: -10; HSP90 inh: 0

Results for COc1cc(/C=N/NC(=O)c2ccc(-c3ccccc3)cc2)cc(OC)c1OC ?
STAT3 blocker: -40; STAT3 act: 134*; STAT1 inh: -14; HSP90 inh: -4

What do the screens show for `c1ccc2oc(SCc3nc4ccccc4s3)nc2c1`?
STAT3 blocker: -41; STAT3 act: 138*; STAT1 inh: -42; HSP90 inh: 1

Results for CCOC(=O)c1sc(Nc2ccccc2)nc1C ?
STAT3 blocker: -11; STAT3 act: 110; STAT1 inh: -32; HSP90 inh: 1

Results for c1cnc2c(OCc3nc4ccccc4[nH]3)cccc2c1 ?
STAT3 blocker: -63; STAT3 act: 156*; STAT1 inh: -48; HSP90 inh: -5

Results for COc1ccccc1C(=O)Nc1ccc(N2CCN(C(C)=O)CC2)cc1 ?
STAT3 blocker: 25; STAT3 act: 83; STAT1 inh: -8; HSP90 inh: -4

How did CCC(C)c1ccc(NC(=O)Nc2cnccn2)cc1 (configuration not stated) do in these assays?
HSP90 inh: -6

What do the screens show for `Cc1ccccc1N=CC1=C(O)c2ccccc2C1=O`?
STAT3 blocker: 99*; STAT3 act: 14; STAT1 inh: 80*; HSP90 inh: 10

How did C/C(=N\Nc1ccc(Cl)c(C(=O)O)c1)c1ccc2c(c1)OCO2 do in these assays?
STAT3 blocker: -8; STAT3 act: 108; STAT1 inh: -34; HSP90 inh: 9

How did Cc1cc(C)cc(NC(=O)CCn2c(=S)[nH]c3ccccc3c2=O)c1 do in these assays?
HSP90 inh: 1

What do the screens show for `CCOC(=O)Cc1csc(NC(=O)c2cc3c(s2)CCCC3)n1`?
STAT3 blocker: 2; STAT3 act: 103; STAT1 inh: -1; HSP90 inh: 9

Results for O=C(NCc1cccnc1)c1ccc(COc2ccc3c(c2)CCC3)o1 ?
STAT3 blocker: 10; STAT3 act: 95; STAT1 inh: -6; HSP90 inh: -2

Results for CC1=C(C(=O)Nc2ccc(CC(=O)NCc3ccc(OC(C)C)cc3)cc2)SCCO1 ?
HSP90 inh: -5

How did CCOc1ccccc1NC(=O)c1ccc2c(c1)C(=O)N(CC)C2=O do in these assays?
HSP90 inh: 7

What do the screens show for `O=C(Nc1ccccc1)C1Cc2ccccc2CN1C(=O)c1ccco1` (configuration not stated)?
STAT3 blocker: -49; STAT3 act: 141*; STAT1 inh: -33; HSP90 inh: 2

How did CN(C)c1ccc(C(=O)c2ccccc2)cc1 do in these assays?
STAT3 blocker: 1; STAT3 act: 100; STAT1 inh: -21; HSP90 inh: -4

How did COc1ccc(-c2nc3ccc([N+](=O)[O-])cc3[nH]2)cc1 do in these assays?
STAT3 blocker: 27; STAT3 act: 79; STAT1 inh: -93; HSP90 inh: 8

What do the screens show for `O=C(C1=C[C@@H](c2coc3ccccc3c2=O)C[C@@H](OCCCCO)O1)N1CCN(Cc2ccc3c(c2)OCO3)CC1`?
STAT1 inh: -4; HSP90 inh: 17*

What do the screens show for `O=C(NC(=S)Nc1nc2c(s1)CSc1ccccc1-2)c1ccccc1`?
STAT3 blocker: -82; STAT3 act: 167*; STAT1 inh: 15; HSP90 inh: 4

How did Cc1ccccc1CSc1nnc(C)n1N do in these assays?
STAT3 blocker: -6; STAT3 act: 108; STAT1 inh: -1; HSP90 inh: 0

How did COc1ccc(-n2[nH]c(C)cc2=O)cc1 do in these assays?
STAT3 blocker: -2; STAT3 act: 111; STAT1 inh: 4; HSP90 inh: 17*

What do the screens show for `CC(C)(C)OC(=O)N[C@@H](Cc1ccccc1)C(=O)N[C@@H](CO)[C@H](O)[C@@H]1C[C@@H]1C(=O)NC1CC1`?
HSP90 inh: -3

Results for O=C(NCC1CCCO1)C1CC(=O)N(c2ccc(Cl)cc2)C1 (configuration not stated) ?
HSP90 inh: 1

How did NC1=NN=C(c2ccc3c(c2)OCCO3)CS1 do in these assays?
STAT3 blocker: 66*; STAT3 act: 47; STAT1 inh: 49*; HSP90 inh: 2

How did C#CC(=O)N(c1cccc(OC)c1)C(C(=O)NC1CCCC1)c1cccs1 (configuration not stated) do in these assays?
STAT3 blocker: 110*; STAT3 act: 14; STAT1 inh: 43*; HSP90 inh: 7

What do the screens show for `Cc1cc(C(=O)CSc2nnc(-c3ccccc3)n2-c2ccccc2)c(C)n1-c1ncn[nH]1`?
STAT3 blocker: 4; STAT3 act: 101; STAT1 inh: 1; HSP90 inh: -1

How did Cc1cccc(C)c1NC(=S)/C(=C(\[O-])c1cccs1)[n+]1ccccc1 do in these assays?
STAT3 blocker: 9; STAT3 act: 91; STAT1 inh: -1; HSP90 inh: 1

How did Cc1noc(C)c1COC(=O)c1ccc2c(c1)OCO2 do in these assays?
STAT3 blocker: 7; STAT3 act: 99; STAT1 inh: 2; HSP90 inh: 2

Results for Cc1ccc(S(=O)(=O)Nc2ccccc2C(N)=O)cc1 ?
STAT3 blocker: -37; STAT3 act: 134*; STAT1 inh: -9; HSP90 inh: -3

Results for CCOC(=O)c1sc(NC(=S)NC(=O)c2ccc(OC)cc2)nc1C ?
HSP90 inh: 16*

What do the screens show for `CCOC(=O)CNC(=O)CSc1nnc(NC(=O)c2ccc(C)cc2)s1`?
STAT3 blocker: 72*; STAT3 act: 39; STAT1 inh: 59*; HSP90 inh: 4

What do the screens show for `CC(=O)Nc1ccc(NC(=O)CSc2ccc3nnc(-c4ccccn4)n3n2)cc1`?
HSP90 inh: 0

What do the screens show for `Clc1nc(-c2ccccc2)cc(-c2ccc(Br)cc2)n1`?
STAT3 blocker: -33; STAT3 act: 138*; STAT1 inh: 13; HSP90 inh: -1

Results for Cc1ccc2nc(-c3ccc(NC(=O)COC(=O)c4ccc(Br)o4)cc3)sc2c1 ?
STAT3 blocker: 43*; STAT3 act: 62; STAT1 inh: -46; HSP90 inh: 0

How did O=S(=O)(c1cccs1)N1CCN(Cc2nc3ccccc3s2)CC1 do in these assays?
STAT3 blocker: -24; STAT3 act: 124; STAT1 inh: 13; HSP90 inh: 2
